The list is not random: actives were taken first. Their share in the collection is about 2.4%.
Casp6 inh – human caspase-6 inhibitors, primary screen, biochemical, VEID-R110 fluorescence, single point, set 2. purified caspase-6, Z-VEID-R110 cleavage fluorescence. inhibition, % at 12.5 µM. 0.53% of 350,000 active;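 active means mean inhibition across replicates at least about 35%, with every replicate also reaching that limit, limit read from the data; inconclusive means only one of the two criteria met; inactive means neither criterion met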;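 further: 0% = median of neutral control wells and 100% = no fluorescence left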
ERAP1 HTS inh – human ERAP1 aminopeptidase inhibitors, primary screen, biochemical, single point, plate reader; Endoplasmic reticulum aminopeptidase 1 (Homo sapiens), Q9NZ08; recombinant ERAP1, Leu-AMC fluorescence, 60 min; inhibition, % at 10.7 µM; 0.15% of 340,000 active; AID 652197, 2013;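 active means mean replicate inhibition of at least 30%, or all replicates individually reaching that 30% level; inactive means mean below 30% and not every replicate reaching it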;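 further: 0% = neutral control wells and 100% = L-leucinethiol positive control wells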
Target sequence (Q9NZ08 whole entry, looked up): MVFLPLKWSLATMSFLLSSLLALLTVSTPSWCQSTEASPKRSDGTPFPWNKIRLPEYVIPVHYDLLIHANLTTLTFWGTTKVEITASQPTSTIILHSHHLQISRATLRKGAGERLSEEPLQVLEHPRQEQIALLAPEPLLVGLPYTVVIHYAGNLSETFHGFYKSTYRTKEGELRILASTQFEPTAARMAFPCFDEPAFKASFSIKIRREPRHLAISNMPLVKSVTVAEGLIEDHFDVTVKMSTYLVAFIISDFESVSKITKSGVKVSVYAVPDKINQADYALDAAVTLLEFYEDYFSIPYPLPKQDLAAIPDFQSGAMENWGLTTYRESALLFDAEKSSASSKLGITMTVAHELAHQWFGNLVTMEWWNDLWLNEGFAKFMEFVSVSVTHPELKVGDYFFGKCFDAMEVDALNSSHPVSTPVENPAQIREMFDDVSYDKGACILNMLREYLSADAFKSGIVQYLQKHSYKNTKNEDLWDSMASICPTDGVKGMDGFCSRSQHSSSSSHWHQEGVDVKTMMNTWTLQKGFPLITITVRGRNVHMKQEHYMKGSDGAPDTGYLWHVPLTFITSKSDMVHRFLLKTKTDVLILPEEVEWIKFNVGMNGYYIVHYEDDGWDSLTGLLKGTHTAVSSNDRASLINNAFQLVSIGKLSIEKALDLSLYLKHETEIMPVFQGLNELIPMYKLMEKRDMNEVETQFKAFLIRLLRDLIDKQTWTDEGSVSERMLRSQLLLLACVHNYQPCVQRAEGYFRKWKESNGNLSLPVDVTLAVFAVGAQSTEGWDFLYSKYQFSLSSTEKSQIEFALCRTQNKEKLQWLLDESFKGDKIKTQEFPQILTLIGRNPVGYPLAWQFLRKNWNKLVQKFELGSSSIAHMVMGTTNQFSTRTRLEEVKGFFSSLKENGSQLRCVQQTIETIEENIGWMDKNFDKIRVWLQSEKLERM
S100A4 MyoIIA – inhibitors of S100A4-myosin IIA peptide binding, primary screen, biochemical, fluorescence polarization, TAMRA-MyoIIA peptide; Protein S100-A4 (Homo sapiens), P26447; inhibition, % at 10.7 µM; 0.14% of 360,000 active;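 active means mean inhibition of at least 70% across replicates, with every replicate also reaching that level; inconclusive means mean inhibition reaches 70% but some replicates fall short; inactive means mean inhibition below 70%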
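Compound dosing: one dose per compound; test system: human S100A4 monomer with TAMRA-labelled myosin IIA peptide; probe or stimulus: TAMRA-labelled myosin IIA heavy-chain peptide probe, 5 nM; medium: HEPES buffer with Ca2+, pH 7.2; schedule: 5 min incubation before reading; benchmarks: neutral control DMSO, positive control TFP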
rRNA inh HTS – reduced GFP signal of wild-type E. coli, primary screen, bacterial rRNA inhibitor project, GFP/RFP fluorescence, OD600, single point; 1.6% of 350,000 active; GFP signal change (wild-type ribosome), % (test concentration not listed); E. coli WT GFP vs humanized-ribosome RFP mutants, 24 h; hits give low values; DMSO median 0, no signal -100;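 active means significant combined selectivity score with lowered wild-type GFP, culture density cut under 30%, mutant RFP and density less affected; inactive means any of these conditions unmet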
ARNT TACC3 PPI – disruptors of ARNT/TACC3 protein interaction, primary screen, biochemical, AlphaScreen, single concentration. AlphaScreen His-ARNT PAS-B/GST-TACC3 binding, luminescence; TACC3 fragment carries E629A point mutation. AID 623870, 2012. inhibition, % at 9.99 µM. 0.66% of 390,000 active;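 active means mean inhibition of replicates at least 50% and at least half of replicates each reaching 50%; inconclusive means half or more replicates reach 50% but mean below 50%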;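 further: 0% = complete ARNT plus TACC3 wells and 100% = ARNT alone without TACC3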
PGC1a acetyl inh – inhibitors of PGC1a acetylation signal, primary screen, cell-based, U2OS, AlphaScreen, inhibitor mode. AlphaScreen anti-acetyl-lysine; with virally co-expressed GCN5 acetyltransferase. inhibition, % at 15.6 µM. 0.17% of 350,000 active. AID 651687, 2012;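 active means every replicate shows inhibition of at least 40%; inconclusive means mean inhibition at least 40% but some replicate below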;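 further: 0% = neutral control wells and 100% = positive control wells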
AID977621 – growth inhibition of wild-type GFP E. coli, dose response, H69 mutant RFP, cherry-pick; 1,900 tested, under 10 active; shares compounds with rRNA inh HTS; AID 977621, 2014; activity change, negative = inhibition at 50 µM; E. coli wild-type GFP strain growth, fluorescence, 24 h;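 active means Wild-type ribosome reporter drop at least double the humanized mutant ribosome reporter drop, growth loss under a set limit; inconclusive means no clear call, values can overlap the other calls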;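 further: wild-type GFP and H69 mutant RFP strains grown together 50/50 in each well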
AID977628 – E. coli growth inhibition, wild-type GFP versus h24 humanized RFP strain, dose response, h24 mutant RFP vs wild-type GFP, cherry-pick; shares compounds with rRNA inh HTS; E. coli WT GFP strain growth, fluorescence, 24 h; activity change, negative = inhibition at 50 µM; 1,900 tested, under 10 active;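 active means compound lowering the normal-ribosome reporter at least twice as much as the humanized-ribosome reporter, growth loss under a set limit; inconclusive means no clear call, values can overlap the other calls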;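 further: wild-type GFP and h24 humanized RFP strains co-cultured 1 to 1 per well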
Active calls of the source: *; ? = inconclusive; / = not tested or not shown.

SMILES | Casp6 inh | ERAP1 HTS inh | S100A4 MyoIIA | rRNA inh HTS | ARNT TACC3 PPI | PGC1a acetyl inh | AID977621 | AID977628
O=C(NCc1ccccc1)c1cc(-c2cccs2)on1 | 2 | 0 | 4 | 16 | -14 | -6 | / | /
O=C1CCCc2c1nc(-c1ccc([N+](=O)[O-])cc1)n2O | 3 | 10 | -4 | -18* | 0 | / | ? | ?
CCO/C=C1/C(=O)N(c2ccc(OC)cc2)C(=O)c2ccccc21 | 9 | -3 | -3 | 12 | -2 | / | / | /
C[C@H](CO)N1C[C@H](C)[C@@H](CN(C)Cc2ccccc2C(=O)O)Oc2ncc(C#CC3CC3)cc2C1=O | 0 | -2 | 14 | -3 | -19 | 6 | / | /
Nc1nc(NC(=O)CCCC(=O)O)nn1-c1ccccc1 | / | / | / | / | 35 | 5 | / | /
O=C(Nc1cccc(S(=O)(=O)c2cccc(NC(=O)C3CC3)c2)c1)C1CC1 | 0 | -8 | -2 | -23* | -4 | -1 | ? | -9.1
CCn1c(-c2cc(-c3ccc(OC(C)C)cc3)nc3ccccc23)n[nH]c1=S | 7 | -4 | 3 | -28* | 4 | 14 | / | ?
Cc1ccc(N2C(=S)NC3c4cc(Cl)ccc4OC2(C)C3C(=O)N(C)C)cc1 (stereo not drawn) | -2 | 0 | 0 | -22* | 6 | 3 | -13 | ?
CN1C(=O)c2cc(NC(=O)c3cccs3)ccc2OC[C@@H]2O[C@@H](CC(=O)O)CC[C@@H]21 | / | / | / | -3 | / | 6 | / | /
COc1ccc(NC(=O)Nc2cccc3c2O[C@H](CN(C)S(=O)(=O)c2ccc(C)cc2)[C@H](C)CN([C@H](C)CO)C3=O)cc1 | 1 | -1 | -4 | -4 | 6 | 9 | / | /
CCCC#Cc1ccc2c(c1)O[C@H](CN(C)C(=O)c1ccccn1)[C@H](C)CN([C@H](C)CO)S2(=O)=O | 1 | 1 | -4 | 1 | / | -9 | / | /
CO[C@@H]1CN(C)C(=O)c2ccc(NS(=O)(=O)c3ccccc3)cc2OC[C@@H](C)N(Cc2ccccn2)C[C@@H]1C | -1 | 0 | 0 | -1 | 17 | -2 | / | /
COC(=O)c1ccc(C(=O)Nc2ccc3nc(-c4ccncc4)[nH]c3c2)cc1 | -1 | 1 | -3 | -28* | -9 | / | -3.4 | -3.2
Cc1cccc(C)c1NC(=O)C1(C)CSCC(=O)N1CCOc1ccccc1 (stereo not drawn) | 2 | -1 | -1 | -22* | / | / | -12 | -18
CC(C)NC(=O)N[C@@H]1CC[C@H](CCNS(=O)(=O)c2ccc(F)cc2)O[C@@H]1CO | -3 | 0 | 30 | 0 | 5 | -5 | / | /
CCOC(=O)c1cnc2c(c(C)nn2C)c1Oc1ccc(OC)cc1 | -1 | -2 | -4 | -14* | / | 5 | 3.8 | -8.2
COC(=O)CC#C[C@H](C)[C@@H](NS(=O)(=O)c1ccc([N+](=O)[O-])cc1)C(C)(C)C | 2 | -2 | 1 | -13* | / | / | ? | ?
Cc1occc1C(=O)Nc1ccc2c(c1)CCC2 | 4 | -1 | 1 | -13* | -1 | 7 | ? | ?
CCC[N+]1(CC#CC(O)(c2ccccc2)C2CCCCC2)CCCCC1 (stereo not drawn) | -3 | -6 | 3 | -36* | -7 | / | -4.8 | -11
Cn1cc(CN(CCO)Cc2cccs2)c(-c2cccc(Cl)c2)n1 | 4 | -2 | -17 | -31* | 6 | / | 5.9 | -12

Screens as filed in PubChem BioAssay.
